Lung fibro prol – antiproliferative effect on LL 47 fibroblasts – human, LL 47 cells, CellTiter-Glo luminescence, primary screen; LL 47 human lung fibroblast viability, ATP luminescence; hits give low values; viability, % at 10 µM; AID 719, 2007; 85,000 compounds, 1.1% hits;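 active means viability at or below 50% in the single dose screen; inactive means viability above 50%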;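 further: compound exposure lasted 72 h before the ATP readout; 100% = median luminescence of untreated cell-only wells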
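Material: Human LL 47 lung fibroblast cells | Input: 1,150 cells/well | Buffer or medium: IMEM plus 15% FBS | Compound dosing: 0.1% DMSO in all compound wells | Times: Overnight cell rest, 72 h compound treatment at 37 °C | Signal: CellTiter-Glo luminescence measuring cellular ATP | Measure: % viability versus median cells-only luminescence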
Jurkat viability – cytotoxicity toward Jurkat T cells, primary screen, cytotoxicity control, cell-based, Jurkat E6.1, 60K MLSMR library. 56,000 compounds, 1.2% hits. Jurkat E6.1 viability, ATP luminescence, 48 h. inhibition, % at 4 µM;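 active means inhibition above the mean inhibition of all tested compounds plus 3 SD, cut at about 28% in these data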
MT1-MMP txn act – MT1-MMP promoter reporter activation – cell-based, luciferase luminescence, primary screen; HT1080 MT1-MMP promoter luciferase reporter, overnight; hits give high values; activation factor at 10 µM; 86,000 compounds, 0.16% hits; AID 750, 2007;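 active means activation factor of at least 2 for MT1-MMP transcription at 10 µM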
PTK2B oligo ant – antagonists of Pyk2 self-association, primary screen, Q293 cells, FERM NanoBiT luminescence, HTS | z-score (the deposit names both 25 µM and 10 µM) | 99,000 compounds, 0.83% hits | Protein-tyrosine kinase 2-beta (Homo sapiens), Q14289 | AID 1347419, 2020 | hits give low values;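 active means Z-score of -3 or lower, scaled per plate to the spread of control and sample wells; inactive means z-score above -3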;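 further: negative z-score means lost luminescence so less FERM oligomerization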
HUVEC inhibit – inhibitors of HUVEC proliferation, primary screen, cell-based, 384-well. CellTiter-Glo luminescence, 72 h; hits give low values. viability, % at 10 µM (by protocol). 86,000 compounds, 1.1% hits. AID 648, 2007;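 active means viability at or below 30%; inactive means viability above 30%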;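 further: 100% = median luminescence of DMSO-only cell control wells on each plate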
H69AR inhibit – proliferation blockers of H69AR lung cancer cells, primary screen, cell-based, human, 86K library; H69AR lung tumor viability, ATP luminescence, 72 h; hits give low values; viability, % at 10 µM; 85,000 compounds, 6% hits; AID 598, 2007;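 active means viability at or below 40%; inactive means viability above 40%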;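 further: multidrug resistant small cell line overexpressing MRP-1 efflux transporter; 100% = mean luminescence of untreated control wells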
Numbers without * were called inactive; . = no result shown. In the library only some 5.9% were active in any assay of this set; here they are far more common.

SMILES	Lung fibro prol	Jurkat viability	MT1-MMP txn act	PTK2B oligo ant	HUVEC inhibit	H69AR inhibit
COC(=O)c1ccccc1NC(=O)c1cc(-c2cccs2)on1	90	-7	1.2	-0.76	25*	11*
O=C1CCCN1c1ccc(S(=O)(=O)Nc2ccc3c(c2)OCCO3)cc1	.	82*	0.8	1	.	.
Cc1ccc(CNC(=O)[C@H](C)[C@@H]2C[C@@]2(C)[C@@H](NC(=O)OCc2ccccc2)c2ccccc2)c(F)c1F	.	.	1.2	.	.	.
COC(CNC(=O)c1cc(C)nn1-c1ccccc1)OC	104	.	1.3	0.23	104	91
CC1(C)CC(=O)C2=C(C1)Oc1ncn(Cc3ccco3)c(=N)c1C2c1ccccc1 (centres undefined)	91	8	1.2	-1.1	110	77
CCC1(CC)C(=O)NC(=O)NC1=NCCc1c[nH]c2ccccc12	99	1	1.2	1.1	93	87
FC(F)Sc1ccc(NC(=S)NCC2CCCCC2)cc1	83	.	1.2	0.08	43	5.1*
O=C(NC1CCCc2ccccc21)C1CCN(C(=O)c2sccc2-n2cccc2)CC1 (centres undefined)	99	-7	1	.	100	83
COC(=O)c1cc2ccsc2n1CC(=O)Nc1cc(Cl)ccc1OC	.	86*	1	-2.5	.	.
CN1CCc2c(sc3c2C(=O)NC(c2cn(Cc4ccccc4)c4ccccc24)N3)C1 (centres undefined)	53	8	1.3	0.69	68	3.4*
CCc1ccc2[nH]c(=O)c(CN(CCCN3CCOCC3)C(=O)Nc3ccccc3)cc2c1	95	-4	1.1	-0.14	73	65
O=[N+]([O-])c1ccc(Oc2cccc(F)c2)c2ccncc12	65	.	.	-1.4	62	34*
O=C(NCc1ccc2c(c1)OCO2)c1ccc(C2SCC(=O)N2Cc2ccco2)cc1 (centres undefined)	101	13	0.9	0.9	92	97
CCN(CC)C(=O)CSc1nc2cc3c(cc2c(=O)n1Cc1ccc2c(c1)OCO2)OCO3	88	.	1.1	-3.1*	85	98
CCC(Sc1nc2sc(C(=O)OC)c(C)c2c(=O)n1N)C(=O)N(CC)CC (centres undefined)	96	.	1.1	-0.29	87	19*
CCN(/N=C/c1cccs1)c1cc(=O)n(C)c(=O)[nH]1	103	.	1.1	0.08	35	96
O=C(c1ccco1)N1CCN(C(c2coc3ccc(Cl)cc3c2=O)c2nnnn2C2CCCC2)CC1 (centres undefined)	86	.	1.1	1.2	73	14*
COC(=O)C1=C(C)NC2=C(C(=O)CC(c3cccs3)C2)C1c1ccsc1 (centres undefined)	69	.	1.1	-2.1	71	24*
Cn1cccc1-c1nc2ccc(NC(=O)c3ccccc3)cc2[nH]1	.	4	1.6	-0.54	123	47
COc1cccc2sc(Nc3nnc(-c4ccccc4Cl)o3)nc12	41*	67*	1.1	.	2.4*	27*
Cc1nn(Cc2ccc(F)cc2)c(C)c1NC(=O)c1cc(-c2ccc3c(c2)OCO3)on1	98	8	1.1	.	68	86
CCCn1c(=O)c2ccccc2n2c(SCc3nc4ccccc4s3)nnc12	.	0	1.9	-1.2	85	31*
O=C(NCCc1ccccc1)C(NS(=O)(=O)c1cccc2nsnc12)c1ccccc1 (centres undefined)	107	.	1.3	.	88	88
CCOC(=O)N1CCN(S(=O)(=O)c2ccc(C(=O)Nc3sc4c(c3C#N)CCC4)cc2)CC1	84	0	1	0.28	47	28*
O=C1c2[nH]nc(-c3ccccc3O)c2C(c2cccc(O)c2)N1Cc1ccco1 (centres undefined)	89	.	1	-2.5	82	38*
SMILES	Lung fibro prol	Jurkat viability	MT1-MMP txn act	PTK2B oligo ant	HUVEC inhibit	H69AR inhibit
C=CCNC(=O)CSc1nnc(-c2cccs2)o1	86	.	1.1	0.3	98	38*
COc1cccc(/C=C/C(=O)c2c(O)cc(C)oc2=O)c1O	69	.	1.1	-0.31	61	4.0*
COc1ccc(CNCc2cc3c(C(C)(C)C)nn(-c4ccccc4)c3[nH]c2=O)cc1	69	.	1	-0.48	72	24*
Cc1cccc(OCC(O)Cn2c(=N)n(CCN3CCCCC3)c3ccccc32)c1 (centres undefined)	69	6	1	0.44	51	5.5*
O=C(NCc1ccco1)c1ccc(S(=O)(=O)N2CCCc3ccccc32)cc1	92	-1	1.2	-2.4	84	31*
CCCn1c2c(c(O)c(C(=O)Nc3nc(C)cs3)c1=O)CCCC2	105	3	1.2	.	109	90
CC(=O)Nc1ccc(-c2nnc(SCC(=O)n3c4c(c5ccccc53)CCCC4)n2C)cc1	100	12	1.1	-0.31	93	35*
Cc1ccc2cccc(S(=O)(=O)N3CCN(c4cccc(Cl)c4)CC3)c2n1	93	1	1.1	-3.1*	70	71
Cc1ccc(C)c(-n2c(CNc3ccc(F)cc3)nnc2SCC(N)=O)c1	99	5	1.1	0.33	85	81
CCCc1oc2c(c(=O)c1CC)C(=O)CC(C)(C)C2	104	10	1.1	-0.24	107	99
CC1(C)NC(=O)N(CCOc2ccc3c(c2)CCC3)C1=O	99	-4	1	0.92	100	89
CCSC1=C(C#N)C(c2cccs2)C(C(=O)OC)=C(C)N1 (centres undefined)	90	.	1.2	-2.7	92	69
COCCOC(=O)c1[nH]c2c(c1C)C(=O)CC(c1cc(OC)ccc1OC)C2 (centres undefined)	.	65*	1.1	.	.	.
CCOn1c(=O)c(-c2cc3ccccc3o2)[n+]([O-])c2ccccc21	86	0	1.2	-0.16	81	51
CCN(CC)S(=O)(=O)c1ccc(NC(=O)CSc2nnc(-c3ccc(F)cc3)o2)cc1	104	1	1	0.06	94	54
Cc1cc(C)c(S(=O)(=O)N(C2=NCCS2)S(=O)(=O)c2c(C)cc(C)cc2C)c(C)c1	101	.	1	-1	103	22*
Oc1ccc(Cl)cc1-c1cc(-c2cccc(Br)c2)n[nH]1	59	.	1.5	-0.64	44	4.2*
CC(/C(O)=C(\C#N)c1nc2ccccc2n1C)N1C(=O)c2ccccc2C1=O (centres undefined)	101	.	1	.	100	99
Cc1ccc(C(=O)Nc2ncnc3sc4c(c23)CCCCC4)cc1	84	.	0.9	-1.4	78	31*
O=C1CN(C(=O)c2cnccn2)c2ccccc2N1	.	-6	1.1	-0.45	92	107
O=C(Nc1ccccc1)N(CCc1ccncc1)C1CCCCC1	99	-4	1.2	.	88	92
C=CCNC(=S)NNC(=O)c1ccc(OC(C)C)cc1	96	.	1.1	0.14	94	85
CCOc1ccc(-c2cc(C(=O)O)c3ccccc3n2)c(OCC)c1	96	37*	1.5	-0.01	83	89

High-throughput results (PubChem BioAssay)
